Screening data deposited in PubChem by several laboratories.
PMI activator: activators of human PMI, primary screen, biochemical, fluorescence intensity, near-Km mannose 6-phosphate. Mannose-6-phosphate isomerase (Homo sapiens), P34949. purified human PMI, coupled resazurin fluorescence, 20 min; hits give high values; 1 = vehicle control, 0 substrate-free wells. activation factor at 20 µM. actives 0.005% (n = 190,000). AID 1214, 2008;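 active = activation factor of 2 or more at 20 µM, relative to plate controls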
Target sequence (P34949 whole entry, looked up): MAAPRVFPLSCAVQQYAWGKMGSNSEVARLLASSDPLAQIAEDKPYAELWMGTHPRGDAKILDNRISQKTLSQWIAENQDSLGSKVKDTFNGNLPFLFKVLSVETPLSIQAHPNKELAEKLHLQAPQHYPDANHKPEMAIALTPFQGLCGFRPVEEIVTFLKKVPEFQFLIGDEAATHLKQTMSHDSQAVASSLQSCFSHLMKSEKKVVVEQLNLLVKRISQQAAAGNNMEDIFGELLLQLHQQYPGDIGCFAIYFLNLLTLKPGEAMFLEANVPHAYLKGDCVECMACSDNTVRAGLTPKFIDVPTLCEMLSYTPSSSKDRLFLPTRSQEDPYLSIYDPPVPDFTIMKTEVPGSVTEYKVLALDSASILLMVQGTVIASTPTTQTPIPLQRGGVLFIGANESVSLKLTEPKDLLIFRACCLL
PMI act hi M6P: human PMI activators, high substrate, primary screen, biochemical, fluorescence intensity, near-saturating mannose 6-phosphate; Mannose-6-phosphate isomerase (Homo sapiens), P34949; coupled PMI enzyme assay, resazurin fluorescence, 20 min; hits give high values; 1 = untreated enzyme, 0 = substrate-free blank; activation factor at 20 µM; actives 0.34% (n = 190,000);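 active = activation factor of 2 or more at 20 µM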
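assay system = human phosphomannose isomerase with PGI, G6PDH, diaphorase coupling enzymes | quantity = 15 ng/mL PMI | incubation = enzyme reaction with compound 20 min at room temperature | medium = HEPES pH 7.4 buffer with MgCl2 and Tween-20 | compound dosing = one concentration, 20 µM, in 1% DMSO | measured by = Diaphorase-driven resazurin-to-resorufin fluorescence, excitation 544, emission 590 nm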
PTEN del growth: growth suppression of PTEN-null HCT116, primary screen, cell-based, CellTiter-Glo; HCT116 PTEN-null viability, 60 h; hits give low values; viability, % at 10 µM; actives 1.2% (n = 140,000); AID 827, 2007;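 active = viability at or below a set limit, 4 SD under the median of all tested compounds, cut at about 3.7% in these data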;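 note: PTEN knockout HCT116 line with beta catenin targeted HCT116 as companion control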
Lmaj promast: Leishmania major promastigote growth inhibition, primary screen; Leishmania major promastigotes, resazurin fluorescence viability; inhibition, % at 10 µM; actives 9% (n = 200,000); in the data active = inhibition above about 50%;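 note: promastigotes grown with compound for 44 hours at 28 °C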
HCT116 bCat-KO: primary screen for growth suppressors in beta-catenin knockout HCT116 cells (colon tumor, human); HCT116 beta-catenin knockout viability, CellTiter-Glo, 60 h; hits give low values; viability, % at 10 µM; actives 1.5% (n = 140,000); AID 818, 2007;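 active = viability at or under a set limit, the compound median less 4 SD, cut at about 6% in these data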;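 note: 0% = Hyamine 1622 control at 20 µM and 100% = untreated cell control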
The depositor's hits bear a star; nt = no result shown. Sampled rows, rich in hits. Any-hit rate of the full collection: about 9.6%.

SMILES	PMI activator	PMI act hi M6P	PTEN del growth	Lmaj promast	HCT116 bCat-KO
Cc1ccc(C(C)C)c(OCC(O)CN2CCN(CCO)CC2)c1 (configuration not stated)	1.2	1.2	100	1	95
Cc1ccc(C)c(N/N=C2\CCCNC2=O)c1	1.8	2.5*	87	78*	88
Clc1ccc(-c2cn(-c3ccccc3)c3[n+]2CCS3)cc1	0.9	1	nt	70*	nt
Cc1ccc(O)c(C(=O)CC(=O)c2ccccc2Cl)c1	0.9	1	nt	95*	nt
CCC(C)(C)n1nnnc1C(c1ccc(O)cc1)N1CCc2ccccc2C1 (configuration not stated)	0.9	0.9	nt	1	nt
CN1CCN(Cc2cccc(Oc3ccc(Cl)cc3)c2)CC1	1.1	1.1	71	100*	65
S=c1nc[nH]c2c1sc1nc(N3CCOCC3)c3c(c12)CCCC3	1.6	2*	nt	14	nt
O=[N+]([O-])c1ccc(NC2CCCC2)cc1	1	0.9	84	43	68
Cc1ccc(O)c(/C=N/NC(=O)C2=NNC(c3ccccc3)(c3ccccc3)C2)c1	1.3	1.5	7	100*	9
O=c1[nH]c2cc3c(cc2cc1CN(Cc1cccnc1)C(=S)NCc1ccco1)OCCO3	0.4	0.5	nt	41	nt
CC(=O)N/C(=N\OCc1ccccc1Cl)c1nonc1NC(C)=O	1	1	95	40	93
COc1ccc(C2c3c(ncn(Cc4ccco4)c3=N)Oc3ccc4ccccc4c32)cc1 (configuration not stated)	0.8	0.9	1.6*	99*	2.2*
COc1ccccc1/C=C/C(=O)NCC(=O)N/N=C(\CCC(=O)O)c1ccccc1	1.1	1	nt	99*	nt
C#CCOCCOCCOCCNc1nc(N2CCN(C(=O)[C@H](CCC(=O)O)n3cc(C(N)CC(C)C)nn3)CC2)nc(N2CCN(C(=O)[C@H](CCC(=O)O)n3cc(C(N)CC(C)C)nn3)CC2)n1 (some centres not stated)	1.3	1.4	nt	-8	nt
CC(C)Cc1cc(CN2CCC(CO)(Cc3cccc(C(F)(F)F)c3)CC2)[nH]n1	1	0.9	nt	85*	nt
O=C(Nc1ccccc1)c1ccc(-c2ccc(Br)cc2)o1	0.8	0.9	95	26	89
CCOC(=O)c1c(NC(=O)Cn2cnc([N+](=O)[O-])n2)sc2c1CCC(C)C2 (configuration not stated)	1	1	79	98*	74
Cc1ccccc1Nc1nc(N)nc(CSc2nc3ccccc3c(=O)n2C)n1	1	0.9	75	6	90
CCN1/C(=C\C(C)=O)Sc2ccc(OC)cc21	0.8	0.8	86	-1	87
COc1cccc(-c2cc3nc(-c4ccccc4)cc(N4CCC5(CC4)OCCO5)n3n2)c1	0.9	0.9	33	63*	46
CC(C)CCSc1nc(N)c(C#N)cc1C#N	0.8	0.9	79	76*	90
CC(C)(C)n1nnnc1C(c1ccc(C(F)(F)F)cc1)N(Cc1ccccc1)Cc1ccco1 (configuration not stated)	0.8	0.8	44	22	43
Fc1ccc(N2CCN(C3=Nc4cccc5cccc3c45)CC2)cc1	0.9	0.7	nt	98*	nt
CC1Cc2ccccc2N1CC(=O)NC(c1ccccc1)c1ccccc1 (configuration not stated)	0.8	0.9	80	-3	83
CN(C)C(C)(C)C#CCCCCC#CC(C)(C)N(C)C	1.1	1.1	96	-2	83
O=C(Cc1ccccc1)NCC(=O)OCC(=O)c1ccccc1Cl	0.9	0.9	nt	93*	nt
c1ccc(COc2cccc(CN3CCN(c4ccccn4)CC3)c2)cc1	0.9	1.1	82	79*	81
Fc1cccc(/C=N/Nc2ccc3ccccc3n2)c1	1.1	1.1	nt	52*	nt
Cc1c(NC(=O)C(C)OC(=O)c2sc3ccccc3c2Cl)c(=O)n(-c2ccccc2)n1C (configuration not stated)	1.2	1.1	104	-2	97
